Activity calls are given as the source filed them. The rule behind the calls is not given here.

The first data set concerns Rattus norvegicus. Nature of the data set: Proerectile activity in rat measured as incidence of penile erection at 0.1 umol/kg, sc. It is filed as functional.
Conditions: not given
The method in brief: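 Conscious male rats were given a single subcutaneous injection and observed for penile erections over the following 60 min. The read-out was the incidence of erections, expressed as % of animals ± SEM (n = 12–32 animals per group), with significance tested against controls. The value is the maximal incidence at the maximally effective dose.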
The compound `CN1CCc2cccc3c2[C@H]1Cc1ccc(O)c(O)c1-3` [APOMORPHINE] had an Activity of 91%.

The next data set has as its target T1, D(4) dopamine receptor (Homo sapiens) (UniProt P21917).
T1 sequence (whole entry): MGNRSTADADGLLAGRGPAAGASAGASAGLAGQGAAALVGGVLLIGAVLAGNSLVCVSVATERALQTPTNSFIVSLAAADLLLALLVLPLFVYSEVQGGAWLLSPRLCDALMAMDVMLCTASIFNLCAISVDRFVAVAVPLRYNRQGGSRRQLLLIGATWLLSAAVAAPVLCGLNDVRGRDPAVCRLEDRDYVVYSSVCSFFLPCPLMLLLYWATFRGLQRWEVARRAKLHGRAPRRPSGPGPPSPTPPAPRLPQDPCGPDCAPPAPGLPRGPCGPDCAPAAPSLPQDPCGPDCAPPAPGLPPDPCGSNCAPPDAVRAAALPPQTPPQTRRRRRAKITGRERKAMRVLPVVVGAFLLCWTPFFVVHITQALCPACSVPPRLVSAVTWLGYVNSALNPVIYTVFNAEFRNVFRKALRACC
Nature of the data set: Activity at human D4.4 receptor in HEK293 cells co-expressing Galphaqo5 by FLIPR. Particulars: filed as partial agonist. It is filed as functional, cell-based.
On to `c1ccc(N2CCN(Cc3nc4ccccc4[nH]3)CC2)nc1`, for which the Activity result was “Partial agonist”.

On to `Cc1cccc(NC(=O)CN2CCC(c3ccc(O)cc3)CC2)c1`, for which the Activity entry is “Partial agonist”.

Take `O=C(CN1CCC(c2cccc[n+]2[O-])CC1)NC1CCCCC1`: the Activity entry was “Partial agonist”.

Regarding `[O-][n+]1ccccc1C1CCN(Cc2nc3ccccc3[nH]2)CC1`, the Activity entry was “Partial agonist”.

In the case of `O=C(NCN1CCC(c2cccc[n+]2[O-])CC1)c1ccccc1`, the Activity result is “Partial agonist”.

Regarding `Cc1cccc(NC(=O)CN2CCC(c3cccc(O)c3)CC2)c1`, the Activity result was “Partial agonist”.

The target in the next data set is T2, D(4) dopamine receptor (Homo sapiens, UniProt P21917).
T2 sequence (P21917 whole entry): T1 sequence (whole entry)
As to the kind of experiment: Agonist activity at human D4.4 receptor in HEK293 cells coexpressing G-alpha-qo5 by FLIPR.
Conditions: not given
It is filed as functional, cell-based.
As a reminder, the EC50 is the concentration that produces a half-maximal response. Low readings indicate higher potency in that assay, high ones lower potency in that assay. Take `CSc1cccc(NC(=O)CN2CCC(c3cccc[n+]3[O-])CC2)c1`: the EC50 came to 100 nM.

For the compound `Cc1cccc(NC(=O)CN2CCC(c3ncccc3C#N)CC2)c1`, the EC50 stood at 36 nM.

The compound `Cc1cccc(NC(=O)CN2CCC(c3ccccc3C)CC2)c1` registered an EC50 of 340 nM.

The compound `O=C(CN1CCC(c2cccc[n+]2[O-])CC1)Nc1ccc(F)cc1C(F)(F)F` registered an EC50 of 473 nM.

On to `Cc1cccc(NC(=O)CN2CCC(c3ccccc3C#N)CC2)c1`, for which a half-maximal response (EC50) required 8 nM.

Compound `O=C(CN1CCC(c2cccc[n+]2[O-])CC1)Nc1cc(Cl)cc(Cl)c1` returned an EC50 of 160 nM. Compared with the last compound, the EC50 is about 20-fold higher.

On to `O=C(CN1CCC(c2cccc[n+]2[O-])CC1)Nc1ccc(F)cc1`, for which the EC50 worked out at 85 nM.

Regarding `CC(C)Oc1cccc(NC(=O)CN2CCC(c3cccc[n+]3[O-])CC2)c1`, the EC50 is 555 nM.

As for `O=C(NCN1CCC(c2cccc[n+]2[O-])CC1)c1ccccn1`, the response was half-maximal at 3150 nM (EC50). This EC50 is about 5.7-fold higher than that of the compound before.

For the compound `O=C(NCN1CCC(c2cccc[n+]2[O-])CC1)c1ccc2ccccc2c1`, the EC50 was found to be 115 nM. This EC50 is about 27-fold lower than that of the compound before.

`Cc1cc(C(=O)NCN2CCC(c3cccc[n+]3[O-])CC2)ccc1F` yielded an EC50 of 50 nM.

In the case of `Cc1cccc(Cl)c1NC(=O)CN1CCC(c2ccccn2)CC1`, the response was half-maximal at 60 nM (EC50). This EC50 and that of the compound before are within 1.5-fold of each other.

`O=C(NCN1CCC(c2cccc[n+]2[O-])CC1)c1ccc(F)c(Cl)c1` came in with an EC50 of 63 nM.

Consider `Cc1cccc(NC(=O)CN2CCC(c3nccs3)CC2)c1`, for which a half-maximal response (EC50) required 1 nM.

`Cc1cccc(NC(=O)CN2CCC(c3cccc(F)c3)CC2)c1` yielded an EC50 of 512 nM.

As to `COc1cccc(C)c1NC(=O)CN1CCC(c2ccccn2)CC1`, the EC50 worked out at 40 nM.

In the case of `Cc1cccc(NC(=O)CN2CCC(c3ccc(O)cc3)CC2)c1`, the response was half-maximal at 70 nM (EC50).

`O=C(CN1CCC(c2cccc[n+]2[O-])CC1)Nc1cccc(Cl)c1` displayed an EC50 of 62 nM.

In turn, `Cc1cc(NC(=O)CN2CCC(c3cccc[n+]3[O-])CC2)ccc1F` yielded an EC50 of 18 nM.

With `Cc1cccc(C(=O)NCN2CCC(c3nccs3)CC2)c1`, a half-maximal response (EC50) required 9.8 nM.

Compound `Cc1cccc(NC(=O)CN2CCC(c3ccccc3)CC2)c1` came in with an EC50 of 170 nM.

Consider `Cc1cc(Br)ccc1NC(=O)CN1CCC(c2cccc[n+]2[O-])CC1`, for which the EC50 is 66 nM.

For the compound `Cc1cccc(NC(=O)CN2CCC(c3ccc(O)cn3)CC2)c1`, it took 3.8 nM to reach a half-maximal effect (EC50).

Turning to `N#Cc1cccc(C(=O)NCN2CCC(c3cccc[n+]3[O-])CC2)c1`, the EC50 was found to be 840 nM. This EC50 lies about 220-fold higher than the previous one.

The compound `O=C(NCN1CCC(c2cccc[n+]2[O-])CC1)c1cnccc1Cl` registered an EC50 of 1290 nM.

`Cc1ccc(Cl)c(NC(=O)CN2CCC(c3cccc[n+]3[O-])CC2)c1Cl` displayed an EC50 of 346 nM.

In turn, `Cc1cc(Cl)cc(C)c1NC(=O)CN1CCC(c2ccccn2)CC1` gave an EC50 of 240 nM.

Compound `O=C(CN1CCC(c2cccc[n+]2[O-])CC1)NC1CCCCC1` had an EC50 of 294 nM.

Regarding `O=C(CN1CCC(c2cccc[n+]2[O-])CC1)Nc1cccc(-c2ccccc2)c1`, a half-maximal effect (EC50) was put at 360 nM.

The compound `Cc1cccc(NC(=O)CN2CCC(c3ccccc3F)CC2)c1` gave an EC50 of 1 nM.

For the compound `O=C(CN1CCC(c2cccc[n+]2[O-])CC1)Nc1ccccc1F`, the EC50 was 270 nM. Against the preceding compound, the EC50 is about 270-fold higher.

As for `Cc1cc(C)cc(NC(=O)CN2CCC(c3cccc[n+]3[O-])CC2)c1`, a half-maximal effect (EC50) was put at 52 nM.

In the case of `O=C(CN1CCC(c2cccc[n+]2[O-])CC1)Nc1cccc(F)c1`, the midpoint of the response, the EC50, lay at 160 nM.

Compound `c1ccc(C2CCN(Cc3nc4ccccc4[nH]3)CC2)nc1` showed an EC50 of 12 nM.

In turn, `O=C(CN1CCC(c2cccc[n+]2[O-])CC1)Nc1ccc(F)cc1F` showed an EC50 of 103 nM.

On to `Cc1ccc(Cl)cc1NC(=O)CN1CCC(c2cccc[n+]2[O-])CC1`, for which a half-maximal effect (EC50) was put at 126 nM. The EC50 values of the last two compounds are within 1.5-fold of each other.

`Cc1ccc(C(=O)NCN2CCC(c3cccc[n+]3[O-])CC2)cc1C` registered an EC50 of 38 nM.

`CCOc1cccc(C(=O)NCN2CCC(c3cccc[n+]3[O-])CC2)c1` registered an EC50 of 324 nM.

`COc1cccc(C(=O)NCN2CCC(c3cccc[n+]3[O-])CC2)c1C` returned an EC50 of 685 nM.

`O=C(CN1CCC(c2cccc[n+]2[O-])CC1)Nc1cccc(C(F)(F)F)c1` registered an EC50 of 76 nM.

The compound `C=Cc1cccc(C(=O)NCN2CCC(c3cccc[n+]3[O-])CC2)c1` gave an EC50 of 68 nM.

`CCc1cccc(C)c1NC(=O)CN1CCC(c2ccccn2)CC1` yielded an EC50 of 111 nM.

As to `Cc1cc(C)cc(C(=O)NCN2CCC(c3cccc[n+]3[O-])CC2)c1`, the EC50 is 90 nM.

Take `O=C(CN1CCC(c2cccc[n+]2[O-])CC1)Nc1cccc(Cl)c1Cl`: the EC50 was determined as 180 nM.

In turn, `Cc1cc(C(=O)NCN2CCC(c3cccc[n+]3[O-])CC2)ccc1Cl` gave an EC50 of 2460 nM.

The compound `O=C(NCN1CCC(c2cccc[n+]2[O-])CC1)c1cc(Cl)cc(Cl)c1` registered a half-maximal effective concentration (EC50) of 45 nM.

On to `[O-][n+]1ccccc1C1CCN(Cc2nc3ccccc3[nH]2)CC1`, for which the EC50 worked out at 54 nM. The EC50 values of the last two compounds are within 1.5-fold of each other.

Compound `Cc1ccc(C(=O)NCN2CCC(c3cccc[n+]3[O-])CC2)cc1C(F)(F)F` registered an EC50 of 85 nM. Compared with the last compound, the EC50 is about 1.6-fold higher.

In the case of `O=C(NCN1CCC(c2cccc[n+]2[O-])CC1)c1ccc(OC(F)(F)F)c(Cl)c1`, the EC50 came to 170 nM.

As for `O=C(CN1CCC(c2cccc[n+]2[O-])CC1)Nc1cccc(OC(F)(F)F)c1`, the concentration for a half-maximal effect (EC50) stood at 135 nM.

With `O=C(NCN1CCC(c2cccc[n+]2[O-])CC1)c1ccccc1`, the EC50 was 532 nM.

In turn, `Cc1cccc(NC(=O)CN2CCC(c3cccc(O)c3)CC2)c1` showed an EC50 of 8 nM. This EC50 lies about 66-fold lower than the previous one.

As to `O=C(CN1CCC(c2ccccn2)CC1)Nc1c(Cl)cc(Cl)cc1Cl`, a half-maximal effect (EC50) was put at 145 nM.

For the compound `COc1cc(C(=O)NCN2CCC(c3cccc[n+]3[O-])CC2)ccc1Cl`, a half-maximal effect (EC50) was put at 159 nM. This EC50 and that of the compound before are within 1.5-fold of each other.

Turning to `COc1cccc(C)c1NC(=O)CN1CCC(c2cccc[n+]2[O-])CC1`, it took 340 nM to reach a half-maximal effect (EC50).

Regarding `CCc1cccc(NC(=O)CN2CCC(c3cccc[n+]3[O-])CC2)c1`, the response was half-maximal at 95 nM (EC50).

`COc1ccccc1C1CCN(CC(=O)Nc2cccc(C)c2)CC1` yielded an EC50 of 420 nM.

As for `Cc1cccc(C)c1NC(=O)CN1CCC(c2cccc[n+]2[O-])CC1`, a half-maximal effect (EC50) was put at 346 nM. This EC50 and that of the compound before are within 1.5-fold of each other.

Test system in the next data set: not listed separately
Nature of the data set: Agonist activity at ferret D4 receptor in HEK293 cells coexpressing G-alpha-qo5 by FLIPR. Particulars: Mustela putorius. It is filed as functional, cell-based, Mustela putorius furo. Summed up:
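HEK cells cotransfected with ferret D4 receptor and chimeric G protein Gqo5, with receptor activation read as a calcium flux signal on FLIPR. EC50 is the concentration giving half-maximal activation.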
Regarding `NCCc1ccc(O)c(O)c1` [DOPAMINE], a half-maximal effect (EC50) was put at 2.7 nM.

For `CN1CCc2cccc3c2[C@H]1Cc1ccc(O)c(O)c1-3` [APOMORPHINE], the EC50 was found to be 1.5 nM.

Test system in the next data set: not listed separately
As to the kind of experiment: Bioavailability in Sprague-Dawley rat at 1 mg/kg, po. The class given is ADME, organism-based. Particulars: in vivo. Summed up: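 Single 1 mg/kg dose given iv, sc or orally to Sprague-Dawley rats, dogs and monkeys; plasma concentrations followed over time (mean ± SEM, n = 3). Cmax, AUC, half-life, clearance and bioavailability calculated from the curves.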
Broadly, the bioavailability is the share of a dose that reaches the circulation, judged against a reference dose that is usually intravenous. High values mean much systemic uptake, low ones little systemic uptake. Turning to `Cc1cccc(NC(=O)CN2CCC(c3ccc(O)cn3)CC2)c1`, the bioavailability turned out to be 0%.

A further data set has as its target T1, D(4) dopamine receptor (Homo sapiens). As to the kind of experiment: Agonist activity at human D4.4 receptor in HEK293 cells coexpressing G-alpha-qo5 by FLIPR upto 10 uM. The class given is functional, cell-based.
Conditions: not given
`COc1ccc(C2CCN(CC(=O)Nc3cccc(C)c3)CC2)cc1`: the result was inactive.

As for `Cc1cccc(NC(=O)CN2CCC(c3ccc(F)cc3)CC2)c1`, the result was inactive.

Test system in the next data set: not listed separately
Nature of the data set: Agonist activity at ferret D4 receptor in HEK293 cells coexpressing G-alpha-qo5 by FLIPR relative to dopamine. The class given is functional, Mustela putorius furo.
Conditions: not given
For the compound `CN1CCc2cccc3c2[C@H]1Cc1ccc(O)c(O)c1-3` [APOMORPHINE], the Efficacy is recorded as 84%.

(Values after ChEMBL document CHEMBL1137302 (J Med Chem, 2006).)
